# SUMO1-SIM PPI: alters human SUMO1 binding to SIM partners; inhibition, % at 20 µM; hit rate 0.33% among 360,000; P63165; SUMO1 binding to a labelled peptide, TR-FRET, 1 h; in the data active means inhibition above about 37%
# Target sequence (P63165 whole entry, looked up): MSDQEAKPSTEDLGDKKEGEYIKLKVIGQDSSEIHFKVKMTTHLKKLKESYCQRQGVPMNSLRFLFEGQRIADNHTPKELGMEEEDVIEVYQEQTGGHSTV
# STEP block: inhibitors of human striatal-enriched phosphatase STEP | AID 588621 | recombinant STEP, OMFP fluorogenic substrate, fluorescence | hit rate 0.25% among 360,000 | P54829 | inhibition, % at 20 µM;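 active means inhibition at 20 µM, scaled per plate between control wells, above about 37%, limit read from the data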;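 further: 0% = DMSO with enzyme and substrate and 100% = substrate only without enzyme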
# Target sequence (P54829 whole entry, looked up): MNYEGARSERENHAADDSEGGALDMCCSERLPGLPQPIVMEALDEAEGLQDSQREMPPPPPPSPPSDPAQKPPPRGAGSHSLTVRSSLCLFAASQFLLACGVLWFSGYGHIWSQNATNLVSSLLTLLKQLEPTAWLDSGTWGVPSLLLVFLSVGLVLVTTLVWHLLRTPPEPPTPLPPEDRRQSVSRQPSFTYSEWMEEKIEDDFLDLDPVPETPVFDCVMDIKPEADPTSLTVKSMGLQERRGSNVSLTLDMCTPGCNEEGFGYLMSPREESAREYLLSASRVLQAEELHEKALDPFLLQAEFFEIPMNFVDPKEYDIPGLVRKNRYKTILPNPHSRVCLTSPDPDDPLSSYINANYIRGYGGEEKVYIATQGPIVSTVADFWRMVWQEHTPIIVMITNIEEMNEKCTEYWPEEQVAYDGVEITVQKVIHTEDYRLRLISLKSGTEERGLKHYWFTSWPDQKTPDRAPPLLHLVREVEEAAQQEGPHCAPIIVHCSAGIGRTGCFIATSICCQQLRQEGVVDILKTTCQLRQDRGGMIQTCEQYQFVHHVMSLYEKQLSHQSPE
#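 System: isolated STEP enzyme; schedule: 20 min enzyme reaction at room temperature, protected from light; medium: Bis-Tris buffer pH 6.0, 2.5 mM DTT, 0.005% Tween 20; signal: fluorescence, 480/540 nm; dosing: single compound dose of 20 µM, 1% DMSO final; also added: OMFP substrate, 25 µM final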
# GRK2 aptamer HTS: blocks RNA aptamer binding to human GRK2; inhibition of aptamer binding, % at 10 µM; bead flow cytometry, FAM-aptamer displacement from GRK2; AID 488847; P25098; hit rate 0.59% among 330,000;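 active means inhibition of aptamer binding above 40%, roughly 3 SD of noise, on plates passing a quality check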;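 further: median bead fluorescence of bound FAM aptamer so fluorescent compounds give negative values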
# DNMT1 inh: inhibitors of human DNMT1; AID 588458; P26358; inhibition (reported as % activation of signal), % at 10 µM; DNMT1 molecular beacon, Hinp1I cleavage, fluorescence; hit rate 0.83% among 360,000; in the data active means inhibition above about 50%
# LMPTP block: LMPTP (human) inhibition. P24666. recombinant LMPTP-A, OMFP fluorogenic substrate, fluorescence intensity. inhibition, % at 20 µM. hit rate 0.22% among 360,000. AID 651560;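 active means compounds that cut the enzyme signal by at least half of the control window in the single-dose screen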;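 further: plate controls were DMSO wells with enzyme plus substrate for no effect and substrate without enzyme for full effect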
#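 Assay system: LMPTP-A, protein tyrosine phosphatase of low molecular weight / Medium: pH 6.0 Bis-Tris buffer with DTT and Triton X-100 / Schedule: 50 min enzyme reaction at room temperature, protected from light / Measured by: endpoint fluorescence intensity from OMFP dephosphorylation / Read-out basis: % inhibition relative to no-enzyme and uninhibited control wells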
# Scp1 inh: blocks human Scp-1 phosphatase activity | Q9GZU7 | Recombinant Scp1, phosphopeptide, malachite green phosphate absorbance | AID 493091 | inhibition, % at 20 µM | hit rate 0.88% among 340,000;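 active means inhibition above about 50% at 20 µM, limit read from the data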;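 further: plate controls were DMSO wells with enzyme for no effect and wells lacking enzyme for full effect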
#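 assay system = SCP-1 phosphatase catalytic domain, residues 76-261 | buffer or medium = 50 mM Tris acetate pH 5.5, 0.005% Tween-20, 10 mM MgCl2 | incubation = enzyme reaction 45 min at room temperature, colour 5 min, stabilisation 30 min | signal = Phosphate-binding colour reagent, absorbance read at 630 nm | measure = % inhibition at 20 µM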
# Scp1 confirm: Scp-1 (human) inhibition, single-dose confirmed; shares compounds with Scp1 inh; recombinant SCP-1 catalytic domain, phosphate release, malachite green absorbance; inhibition, % at 20 µM; hit rate 61% among 2,500;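 further: plate controls were DMSO with enzyme for no effect and buffer wells lacking enzyme for full effect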
# Scp-1 MG ctr: interferes with malachite green readout, flagging false Scp-1 hits. 2,500 tested, under 10 active. Colorimetric interference counterscreen, malachite green absorbance 630 nm. apparent inhibition (interference), % at 20 µM. shares compounds with Scp1 inh;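 further: compounds added after enzyme reaction finished so only phosphate colour detection is probed; plate controls were DMSO wells with completed Scp-1 reaction for no effect and substrate wells lacking enzyme for full effect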
# Scp-1 Tm shift: binds human Scp-1, shifting its melting temperature | shares compounds with Scp1 inh | Recombinant SCP1, Sypro Orange thermal shift Tm | thermal shift relative to vanadate control, % at 40 µM | hit rate 25% among 1,500 | AID 540329;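 active means substances whose mean melting-temperature shift, as a percentage of the reference inhibitor's shift, reaches about 5.3%, limit read from the data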;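 further: 0% = Tm of DMSO wells and 100% = Tm with sodium orthovanadate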
# Numbers without * were called inactive; · = no result shown. Most compounds without a hit are left out; they make up all but 2.2% or so of the library.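 How the source made its calls, unless noted: active means inhibition of at least 30% at 20 µM; inactive means the rest.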
SMILES,SUMO1-SIM PPI,STEP block,GRK2 aptamer HTS,DNMT1 inh,LMPTP block,Scp1 inh,Scp1 confirm,Scp-1 MG ctr,Scp-1 Tm shift
COc1ccc2cc(C#N)c(SCC(=O)NNC(=O)Cc3ccccc3)nc2c1,4,1,3,21,-1,-11,·,·,·
N#C/C(=C\c1ccc(/C=C(/C#N)c2nn(CCO)c(N)c2C#N)cc1)c1nn(CCO)c(N)c1C#N,60*,14,0,4,6,68*,3,-13,·
C#Cc1ccc([C@@H]2C=C(C(=O)O)O[C@H](OCc3ccc(CO)cc3)C2)cc1,-1,2,·,45,0,57*,68*,0,2
CCn1c(=O)cc(OCC(=O)NCc2ccco2)c2ccccc21,-1,2,0,19,-2,57*,30,-5,·
COc1cc(C(=O)NCC(=O)NC(C)c2ccc(-n3ccnc3)cc2)cc(OC)c1OC (stereo not drawn),12,2,4,2,-1,-2,·,·,·
CC1CC(=Cc2ccc(N)cc2)C(=O)O1 (stereo not drawn),-16,-2,·,2,-2,-8,·,·,·
O=C(CS(=O)(=O)c1ccccc1)N1CCc2ccccc21,2,-2,0,-2,-1,-13,·,·,·
C[C@@H](NS(=O)(=O)c1cc(Cl)ccc1F)[C@H](O)c1ccccc1,2,-2,·,6,0,-11,·,·,·
CCOC(=O)c1cc(-c2ccc(OC)cc2)nn1-c1ccccc1C(=O)O,69*,25,6,28,11,61*,42*,-8,-6
CCN(CC)S(=O)(=O)c1ccc(OC)c(NC(=O)Cc2cccs2)c1,4,2,1,45,32,87*,74*,-11,6.3*
CC(=O)Nc1ccc(C(=O)OCC(=O)N2CCN(C(=O)c3ccco3)CC2)cc1,2,-2,0,6,0,-7,·,·,·
CCc1nc2c(OCCC3CCCCC3)cccn2c1N(C)C(=O)c1ccc(C)cc1,12,5,·,0,16,·,·,·,·
O=C1C(=Cc2ccccc2O)SC(=S)N1CCCN1CCOCC1,-31,12,·,-6,-4,·,·,·,·
O=C(Nc1ccc2nn(-c3ccccc3)nc2c1)c1ccc(Br)o1,1,17,0,76*,42,93*,90*,-7,-12
COc1cccc(NC(=O)C(OC(=O)c2ccc([N+](=O)[O-])o2)c2ccccc2)c1 (stereo not drawn),-4,0,3,-21,0,-13,·,·,·
CC(C)[C@H](NC(=O)OC(C)(C)C)c1cc(C(=O)NCCc2c[nH]c3ccccc23)c(N)s1,-1,·,·,·,4,·,·,·,·
C[C@@H]1CN([C@@H](C)CO)C(=O)CCCn2nncc2CO[C@@H]1CN(C)S(=O)(=O)c1ccc(Oc2ccccc2)nc1,-4,11,·,2,-3,·,·,·,·
Cc1ccc(S(=O)(=O)OCC(=O)Nc2ccc(C(=O)O)c(O)c2)cc1,2,6,·,46,0,64*,48*,-13,7.6*
COc1ccccc1C(C)NC(=O)c1cc(=O)[nH]c2ccccc12 (stereo not drawn),0,-2,1,0,1,74*,-2,-8,·
O=C(N/N=C/c1ccc(F)c(F)c1)c1cc2c(s1)-c1ccccc1CC2,2,0,0,7,6,62*,42*,-16,3
CN1C(C(=O)Nc2ccc(C(=O)O)cc2)=C(O)c2ccccc2S1(=O)=O,2,3,0,1,0,36,·,·,·
COc1ccc(S(=O)(=O)N=N/C=C2\C=CC=CN2O)cc1OC,-1,1,·,8,-1,·,·,·,·
CCC(C)c1ccccc1NC(=O)c1[nH]c(C)c(C(C)=O)c1C (stereo not drawn),-4,-1,0,1,0,54*,-5,-8,·
Cc1cc2ccccc2n2c(SCC(=O)Nc3ccc(S(=O)(=O)N4CCCCC4)cc3)nnc12,5,-2,0,8,1,-5,·,·,·
Cc1noc(C)c1C(=O)Nc1nnc(-c2ccccc2)s1,2,6,1,0,-1,67*,-24,-22,·
SMILES,SUMO1-SIM PPI,STEP block,GRK2 aptamer HTS,DNMT1 inh,LMPTP block,Scp1 inh,Scp1 confirm,Scp-1 MG ctr,Scp-1 Tm shift
Cc1cc2oc(C(=O)Nc3ccc(S(=O)(=O)Nc4nccs4)cc3)cc(=O)c2cc1Cl,9,2,0,37,36,52*,30,-11,·
O=C(NNC(=O)c1ccccc1Cl)c1cccs1,3,1,0,0,1,76*,-21,-16,·
COc1ccc(CCNC2CC(C)N(C)CC2C)cc1OC (stereo not drawn),3,-4,0,0,-4,-6,·,·,·
CCOC(=O)CSc1nnc(CSc2nc3sc4c(c3c(=O)[nH]2)CCC4)n1-c1ccccc1,8,3,0,3,0,-2,·,·,·
CCOC(=O)C1(C)C(C(=O)OC)=C(c2ccc(OC)cc2)c2ccccc2N1C(=O)OC (stereo not drawn),-2,-3,0,3,0,96*,57*,-11,-9
COc1cccc2cc(C(=O)Nc3ccc(F)cc3)c(=Nc3ccc(C(=O)O)cc3)oc12,22,-2,0,10,35,102*,23,-17,·
O=C(CCCCn1c(=S)[nH]c2ccsc2c1=O)NCc1ccc2c(c1)OCO2,15,12,0,-2,17,59*,-18,-25,·
COc1ccc2c(c1)c(=O)oc1c(C)c(OC(C)C(=O)N[C@@H](Cc3c[nH]c4ccc(O)cc34)C(=O)O)ccc12 (stereo partly drawn),27,-1,1,12,3,58*,43*,-23,9.6*
CC1=CC(C)C2COC(c3ccc[n+](C)c3)C1C2C (stereo not drawn),-5,0,0,2,-1,95*,-3,-10,·
CCOC(=O)[C@]12CCCC=C1N(Cc1ccc3c(c1)OCO3)C(=O)[C@H](CC(=O)N1CCN(C(=O)C3CC3)CC1)C2,2,·,·,·,-2,·,·,·,·
COc1ccc(Cc2nnc(SC)n2-c2ccc(F)cc2)cc1OC,-3,-2,·,-1,-2,·,·,·,·
O=C(CCC1N=C2c3ccccc3N=C(SCC(=O)NCc3ccco3)N2C1=O)NCc1ccco1 (stereo not drawn),3,2,11,15,0,83*,69*,-15,-17
